How the values were obtained:
Type in all cases: functional
Cavia porcellus [1] = experiment: Bronchodilatory activity in iv dosed Hartley guinea pig assessed as inhibition of histamine-induced spasm administered 3 to 4 times at 15 mins interval starting 2 mins post challenge
Method in brief: (§1)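 Hartley guinea pigs (either sex, 250-500 g) under urethane (1.5 g/kg ip) plus iv gallamine, artificially ventilated. Histamine was infused iv for 12 s every 5 min to raise tracheal pressure 20-50 cm water. Salts were given iv in water and esters in 10% aqueous ethanol, 3-4 log-spaced doses. Read-out was % variation in spasm amplitude versus control; ED50 (-50%) by semilog regression; ≥4 animals.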

Cavia porcellus [2] = experiment: Bronchodilatory activity in iv dosed Hartley guinea pig assessed as inhibition of serotonin-induced spasm administered 3 to 4 times at 15 mins interval starting 2 mins post challenge
Method in brief: (§2)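 Serotonin (7.5-30 μg/kg iv, 12-s injections every 5 min) induced bronchospasm (20-50 cm water rise) in ventilated, urethane/gallamine-treated Hartley guinea pigs (250-500 g). After three matched control spasms, test agent was given iv over 1 min 2 min later, repeated at 15-min intervals, 3-4 log doses. Water was the vehicle for salts and 10% aqueous ethanol for esters. Intratracheal pressure was recorded; ED50 from semilog regression of % variation; ≥4 animals.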

Cavia porcellus [3] = experiment: Bronchodilatory activity in iv dosed Hartley guinea pig assessed as inhibition of acetylcholine-induced spasm administered 3 to 4 times at 15 mins interval starting 2 mins post challenge
Method in brief: (§3)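 Urethane-anesthetized (1.5 g/kg ip), gallamine-curarized Hartley guinea pigs (either sex, 250-500 g), ventilated at 60 strokes/min. Acetylcholine (40-150 μg/kg, 12-s iv infusions every 5 min) set to raise tracheal pressure 20-50 cm water. Compounds (sodium salts in water; esters in 10% aqueous ethanol) given iv over 1 min. Spasm amplitude expressed as % variation from control. ED50 from semilog regression; ≥4 animals.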

Cavia porcellus [4] = experiment: Bronchodilatory activity in Hartley guinea pig assessed as inhibition of serotonin-induced spasm at 3.2 mg/kg, iv administered 3 to 4 times at 15 mins interval starting 2 mins post challenge; method in brief: as §2
Cavia porcellus [5] = experiment: Bronchodilatory activity in Hartley guinea pig assessed as inhibition of acetylcholine-induced spasm at 3.2 mg/kg, iv administered 3 to 4 times at 15 mins interval starting 2 mins post challenge; method in brief: as §3
Cavia porcellus [6] = experiment: Bronchodilatory activity in Hartley guinea pig assessed as inhibition of histamine-induced spasm at 3.2 mg/kg, iv administered 3 to 4 times at 15 mins interval starting 2 mins post challenge; method in brief: as §1
Cavia porcellus [7] = experiment: Bronchodilatory activity in iv dosed Hartley guinea pig assessed as lowest dose required for >/= 50% inhibition of serotonin-induced spasm administered 3 to 4 times at 15 mins interval starting 2 mins post challenge; method in brief: as §2
Cavia porcellus [8] = experiment: Bronchodilatory activity in iv dosed Hartley guinea pig assessed as lowest dose required for >/= 50% inhibition of histamine-induced spasm administered 3 to 4 times at 15 mins interval starting 2 mins post challenge; method in brief: as §1
Cavia porcellus [9] = experiment: Bronchodilatory activity in iv dosed Hartley guinea pig assessed as lowest dose required for >/= 50% inhibition of acetylcholine-induced spasm administered 3 to 4 times at 15 mins interval starting 2 mins post challenge; method in brief: as §3

CCCCC[C@](C)(O)/C=C/C1CCC(=O)[C@@H]1CCCCOCC(=O)OCC (mixture of isomers)
ED50 (Cavia porcellus [1]): 282 µg/kg
ED50 (Cavia porcellus [2]): 78.8 µg/kg
ED50 (Cavia porcellus [3]): 618 µg/kg

CCCCC[C@H](O)/C=C/C1CCC(=O)[C@@H]1CCCCCCC(=O)O (mixture of isomers)
ED50 (Cavia porcellus [1]): 3.4 µg/kg
ED50 (Cavia porcellus [2]): 397 µg/kg
ED50 (Cavia porcellus [3]): > 32 µg/kg

CCCCC(C)(C)[C@H](O)/C=C/C1CCC(=O)[C@@H]1CCCCCCC(=O)O (mixture of isomers)
ED50 (Cavia porcellus [1]): 4.17 µg/kg
ED50 (Cavia porcellus [2]): 25.9 µg/kg
ED50 (Cavia porcellus [3]): 42.9 µg/kg

CCCCC(C)(C)[C@@H](O)/C=C/C1CCC(=O)[C@@H]1CCCCCCC(=O)O (mixture of isomers)
ED50 (Cavia porcellus [1]): 107 µg/kg
ED50 (Cavia porcellus [2]): 19 µg/kg
ED50 (Cavia porcellus [3]): 135 µg/kg

CCCCC(C)(C)[C@H](O)/C=C/C1CCC(=O)[C@@H]1CCCCCC(C)C(=O)O (mixture of isomers)
inhibition in vivo at 3.2 mg/kg (Cavia porcellus [4]): < 50%
inhibition in vivo at 3.2 mg/kg (Cavia porcellus [5]): < 50%
inhibition in vivo at 3.2 mg/kg (Cavia porcellus [6]): < 50%

CCCCC(C)(C)[C@@H](O)/C=C/C1CCC(=O)[C@@H]1CCCCCC(C)C(=O)O (mixture of isomers)
inhibition in vivo at 3.2 mg/kg (Cavia porcellus [4]): < 50%
inhibition in vivo at 3.2 mg/kg (Cavia porcellus [5]): < 50%
inhibition in vivo at 3.2 mg/kg (Cavia porcellus [6]): < 50%

CCCCC(C)(C)[C@H](O)/C=C/C1CCC(=O)[C@@H]1CCCCCC(C(=O)OCC)c1ccccc1 (mixture of isomers)
inhibition in vivo at 3.2 mg/kg (Cavia porcellus [4]): < 50%
inhibition in vivo at 3.2 mg/kg (Cavia porcellus [5]): < 50%
inhibition in vivo at 3.2 mg/kg (Cavia porcellus [6]): < 50%

CCCCC(C)(C)[C@@H](O)/C=C/C1CCC(=O)[C@@H]1CCCCCC(C(=O)OCC)c1ccccc1 (mixture of isomers)
inhibition in vivo at 3.2 mg/kg (Cavia porcellus [4]): < 50%
inhibition in vivo at 3.2 mg/kg (Cavia porcellus [5]): < 50%
inhibition in vivo at 3.2 mg/kg (Cavia porcellus [6]): < 50%

CCCCC(C)(C)[C@H](O)/C=C/C1CCC(=O)[C@@H]1CCCCCC(C(=O)O)c1ccccc1 (mixture of isomers)
inhibition in vivo at 3.2 mg/kg (Cavia porcellus [4]): < 50%
inhibition in vivo at 3.2 mg/kg (Cavia porcellus [5]): < 50%
inhibition in vivo at 3.2 mg/kg (Cavia porcellus [6]): < 50%

CCCCC(C)(C)[C@@H](O)/C=C/C1CCC(=O)[C@@H]1CCCCCC(C(=O)O)c1ccccc1 (mixture of isomers)
inhibition in vivo at 3.2 mg/kg (Cavia porcellus [4]): < 50%
inhibition in vivo at 3.2 mg/kg (Cavia porcellus [5]): < 50%
inhibition in vivo at 3.2 mg/kg (Cavia porcellus [6]): < 50%

CCCCC(C)(C)[C@H](O)/C=C/C1CCC(=O)[C@@H]1CCCCOCC(=O)OCC (mixture of isomers)
ED50 (Cavia porcellus [1]): 69.6 µg/kg
ED50 (Cavia porcellus [2]): 123 µg/kg
ED50 (Cavia porcellus [3]): 96.7 µg/kg

CCCCC(C)(C)[C@@H](O)/C=C/C1CCC(=O)[C@@H]1CCCCOCC(=O)OCC (mixture of isomers)
ED50 (Cavia porcellus [1]): 194 µg/kg
ED50 (Cavia porcellus [2]): 209 µg/kg
ED50 (Cavia porcellus [3]): 349 µg/kg

CCCCC(C)(C)[C@H](O)/C=C/C1CCC(=O)[C@@H]1CCCCOCC(=O)O (mixture of isomers)
ED50 (Cavia porcellus [2]): 185 µg/kg
ED50 (Cavia porcellus [3]): 550 µg/kg

CCCCC(C)(C)[C@@H](O)/C=C/C1CCC(=O)[C@@H]1CCCCOCC(=O)O (mixture of isomers)
ED50 (Cavia porcellus [1]): 373 µg/kg
ED50 (Cavia porcellus [7]): 32 µg/kg
ED50 (Cavia porcellus [3]): 558 µg/kg

CCCCC(C)[C@H](O)/C=C/C1CCC(=O)[C@@H]1CCCCCCC(=O)OCC (mixture of isomers)
inhibition in vivo at 3.2 mg/kg (Cavia porcellus [5]): < 50%
ED50 (Cavia porcellus [7]): 320 µg/kg
ED50 (Cavia porcellus [8]): 32000 µg/kg

CCCCC(C)[C@@H](O)/C=C/C1CCC(=O)[C@@H]1CCCCCCC(=O)OCC (mixture of isomers)
ED50 (Cavia porcellus [8]): 32000 µg/kg
ED50 (Cavia porcellus [2]): 99.3 µg/kg
ED50 (Cavia porcellus [3]): 396 µg/kg

CCCCC(C)[C@H](O)/C=C/C1CCC(=O)[C@@H]1CCCCCCC(=O)O (mixture of isomers)
ED50 (Cavia porcellus [8]): 320 µg/kg
ED50 (Cavia porcellus [2]): 346 µg/kg
ED50 (Cavia porcellus [3]): > 320 µg/kg

CCCCC(C)[C@@H](O)/C=C/C1CCC(=O)[C@@H]1CCCCCCC(=O)O (mixture of isomers)
ED50 (Cavia porcellus [1]): 73.2 µg/kg
ED50 (Cavia porcellus [2]): 7.01 µg/kg
ED50 (Cavia porcellus [3]): 9.89 µg/kg

CCCCC(C)[C@H](O)/C=C/C1CCC(=O)[C@@H]1C/C=C\CCCC(=O)OCC (mixture of isomers)
ED50 (Cavia porcellus [1]): 65700 µg/kg
inhibition in vivo at 3.2 mg/kg (Cavia porcellus [5]): < 50%
ED50 (Cavia porcellus [2]): 179000 µg/kg

CCCCC(C)[C@@H](O)/C=C/C1CCC(=O)[C@@H]1C/C=C\CCCC(=O)OCC (mixture of isomers)
ED50 (Cavia porcellus [1]): 1.37 µg/kg
ED50 (Cavia porcellus [2]): 9.65 µg/kg
ED50 (Cavia porcellus [3]): > 320 µg/kg

CCCCC(C)[C@H](O)/C=C/C1CCC(=O)[C@@H]1C/C=C\CCCC(=O)O (mixture of isomers)
ED50 (Cavia porcellus [1]): 108000 µg/kg
ED50 (Cavia porcellus [2]): 1.35 µg/kg
ED50 (Cavia porcellus [3]): 1.63 µg/kg

CCCCC(C)[C@@H](O)/C=C/C1CCC(=O)[C@@H]1C/C=C\CCCC(=O)O (mixture of isomers)
ED50 (Cavia porcellus [1]): 2.99 µg/kg
ED50 (Cavia porcellus [2]): 39.9 µg/kg
ED50 (Cavia porcellus [3]): 87.5 µg/kg

CCCCC(CC)[C@H](O)/C=C/C1CCC(=O)[C@@H]1CCCCCCC(=O)OCC (mixture of isomers)
ED50 (Cavia porcellus [8]): 32 µg/kg
ED50 (Cavia porcellus [2]): 1.11e+09 µg/kg
ED50 (Cavia porcellus [3]): 145 µg/kg

CCCCC(CC)[C@@H](O)/C=C/C1CCC(=O)[C@@H]1CCCCCCC(=O)OCC (mixture of isomers)
ED50 (Cavia porcellus [1]): 2.7e+09 µg/kg
inhibition in vivo at 3.2 mg/kg (Cavia porcellus [5]): < 50%
ED50 (Cavia porcellus [2]): 1.74e+09 µg/kg

CCCCC(CC)[C@H](O)/C=C/C1CCC(=O)[C@@H]1CCCCCCC(=O)O (mixture of isomers)
ED50 (Cavia porcellus [8]): 32 µg/kg
ED50 (Cavia porcellus [2]): 9.77 µg/kg
ED50 (Cavia porcellus [3]): 113 µg/kg

CCCCC(CC)[C@@H](O)/C=C/C1CCC(=O)[C@@H]1CCCCCCC(=O)O (mixture of isomers)
inhibition in vivo at 3.2 mg/kg (Cavia porcellus [5]): < 50%
ED50 (Cavia porcellus [8]): 32 µg/kg
ED50 (Cavia porcellus [2]): > 3.2 µg/kg

CCCCC(CC)[C@H](O)/C=C/C1CCC(=O)[C@@H]1C/C=C\CCCC(=O)O (mixture of isomers)
inhibition in vivo at 3.2 mg/kg (Cavia porcellus [5]): < 50%
inhibition in vivo at 3.2 mg/kg (Cavia porcellus [6]): < 50%
ED50 (Cavia porcellus [2]): 79.1 µg/kg

CCCCC(CC)[C@@H](O)/C=C/C1CCC(=O)[C@@H]1C/C=C\CCCC(=O)O (mixture of isomers)
inhibition in vivo at 3.2 mg/kg (Cavia porcellus [5]): < 50%
inhibition in vivo at 3.2 mg/kg (Cavia porcellus [6]): < 50%
ED50 (Cavia porcellus [2]): 2.21e+09 µg/kg

CCCCC[C@](C)(O)/C=C/C1CCC(=O)[C@@H]1CCCCCCC(=O)O (mixture of isomers)
ED50 (Cavia porcellus [1]): 4.24 µg/kg
ED50 (Cavia porcellus [9]): 3.2 µg/kg
ED50 (Cavia porcellus [2]): 6.99 µg/kg

CCCCC[C@](C)(O)/C=C/C1CCC(=O)[C@@H]1CCCCOCC(=O)O (mixture of isomers)
ED50 (Cavia porcellus [1]): 25.6 µg/kg
ED50 (Cavia porcellus [2]): 121 µg/kg
ED50 (Cavia porcellus [3]): 73.7 µg/kg
